Among the data in ChEMBL document CHEMBL4513216, “Probing the Open Global Health Chemical Diversity Library for Multistage-Active Starting Points for Next-Generation Antimalarials” (ACS Infect Dis, 2020) are cytotoxicity values, retold here.

Molecules are shown by their SMILES.

This data set can be described thus: Toxicity liver stage against HepG2, at 10uM. The following applies: human, HepG2-A16-CD81EGFP cells; read-out: INHIBITION
More on the design: test concentration 10 uM, cell line HepG2-A16-CD81EGFP. In kind it is cell-based. A digest of the protocol: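 Uninfected HepG2-A16-CD81EGFP cells, 3 × 10^3 per well, 1536-well, plated on prespotted compound at 10 μM final, parasite-free screening media added to match infected plates; puromycin 10 μM positive, DMSO 0.5% negative; run in parallel with 48 h PbLuc assay at 37 °C, 5% CO2; viability by CellTiter-Glo luminescence, normalized to controls.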
`O=c1cc(CSc2nnc[nH]2)nc2sc3c(n12)CCCC3`: the cytotoxicity at 10 µM was -6.04%.

Turning to `CC(C)CCn1nc2ccc(S(=O)(=O)N3CCOCC3)cn2c1=O`, the cytotoxicity at 10 µM was -2.13%.

For `CCOCC(=O)NCCCn1ccnc1-c1ccccc1`, the cytotoxicity at 10 µM is -1.11%.

Turning to `O=C(O)CC(CC(=O)NCCc1ccsc1)c1cccs1` (configuration not stated), the cytotoxicity at 10 µM is -10.9%.

For the molecule `CCOc1ccc(-c2cc(=O)n3c(n2)CCCCC3)cc1`, the cytotoxicity at 10 µM worked out at 5.36%.

For `CC(C)Cc1nc(OCC(N)=O)c(C#N)c2c1CCC2`, the cytotoxicity at 10 µM worked out at 75.7%.

As for `COC(=O)CC(c1cnn(C)c1)c1oc(C)cc(=O)c1O` (configuration not stated), the cytotoxicity at 10 µM stood at 21.9%.

For the molecule `NC(=O)c1ccc2c(c1)nc1n2CCN(Cc2ccccc2)C1`, the cytotoxicity at 10 µM was -8.8%.

Take `c1cnc2c(CN3CCCCC3c3ccncn3)cnn2c1` (configuration not stated): the cytotoxicity at 10 µM is -10.2%.

Take `CN1CCN(c2ncccn2)CC(C(=O)N(C)C)C1` (configuration not stated): the cytotoxicity at 10 µM was determined as 0.651%.

As to `Oc1cc(C2CCCCN2C2CCCC2)nc(-c2ccncc2)n1` (configuration not stated), the cytotoxicity at 10 µM amounted to 5.94%.

For `COc1cccc(CNCc2nc3ccccc3c(=O)[nH]2)c1`, the cytotoxicity at 10 µM was found to be 1.26%.

As to `CO[C@H]1CN(S(=O)(=O)c2ccc(C)cc2)C[C@@]12CCCO2`, the cytotoxicity at 10 µM is -0.479%.

For the molecule `CCc1ccccc1CNC(=O)CCc1cnn(C)c1`, the cytotoxicity at 10 µM was -3.09%.

As to `Cc1noc(C2CCN(C(=O)c3cc(Cl)c(Cl)n3C)CC2)n1`, the cytotoxicity at 10 µM turned out to be 10.7%.

As for `CC(O)CN(C)c1cc(C(F)(F)F)nc(-c2cccnc2)n1` (configuration not stated), the cytotoxicity at 10 µM is -6.68%.

Regarding `CC(C)(C)c1nccc(N2CCCCC2CNS(C)(=O)=O)n1` (configuration not stated), the cytotoxicity at 10 µM was -2.84%.

For `COc1cc(CNC(=O)Nc2nnc(C3CC3)s2)ccc1O`, the cytotoxicity at 10 µM amounted to 31.3%.

In the case of `Cn1cnnc1CNC(=O)Nc1ccc(OC2CCC2)c(F)c1`, the cytotoxicity at 10 µM stood at 1.03%.

As to `CCCN(C)C(=O)c1cc(S(=O)(=O)NCC)ccc1C`, the cytotoxicity at 10 µM was -0.403%.

Regarding `CS(=O)(=O)Nc1ccc(CNC(=O)CN2CCc3ccccc32)cc1`, the cytotoxicity at 10 µM turned out to be 7.1%.

As to `CC(CN1CCCC1=O)NC(=O)c1ccc(-c2ccco2)[nH]c1=O` (configuration not stated), the cytotoxicity at 10 µM is -5.04%.

On to `Cc1cccc(N2CCN(C(=O)CN3CCC(C(N)=O)CC3)CC2)c1`, for which the cytotoxicity at 10 µM is 4.52%.

Consider `Cc1nccn1-c1cc(CNC(=O)N2CCSCC2)ccn1`, for which the cytotoxicity at 10 µM was -0.613%.

Turning to `c1coc(-c2nnc(CN(Cc3cccs3)CC3CCCO3)o2)c1` (configuration not stated), the cytotoxicity at 10 µM came out at 5.79%.

On to `CCN(CC)c1ccc(C(=O)NCc2cccnc2-n2cncn2)cn1`, for which the cytotoxicity at 10 µM was determined as 11.7%.

Take `CC(O)CN1CCN(C(=O)c2cnn(-c3ccc(Cl)cc3)c2)CC1` (configuration not stated): the cytotoxicity at 10 µM is -10.3%.

`Cn1cc(S(=O)(=O)N2CCCC2CC(=O)c2cccs2)cn1` (configuration not stated): the cytotoxicity at 10 µM is -8.08%.

As to `COCCN(Cc1ccc(F)cc1Cl)C(=O)c1ccc(=O)[nH]n1`, the cytotoxicity at 10 µM turned out to be 0.469%.

Turning to `CC(C)c1noc(CN(Cc2ccccc2F)C2CC2)n1`, the cytotoxicity at 10 µM is -7.96%.

On to `CC(O)CN1CCN(C(=O)c2cc3ccccc3[nH]c2=O)CC1` (configuration not stated), for which the cytotoxicity at 10 µM was 0.407%.

Turning to `Cc1cccc(CN2CC[C@@H]3O[C@@H](C(=O)N4CCN(C)CC4)C[C@@H]32)c1`, the cytotoxicity at 10 µM stood at 8.01%.

For `O=C(c1ccnnc1)N1CCC2(CC1)CCN(C(=O)c1cccnc1)C2`, the cytotoxicity at 10 µM is -97.8%.

`CSCc1noc(CNC(=O)C2CCN(C(=O)C3CCC3)CC2)n1`: the cytotoxicity at 10 µM is 6.35%.

`COc1ccc(Cc2nc3c([nH]2)CC(C)(C)CNC3=O)c(OC)c1`: the cytotoxicity at 10 µM was -1.02%.

For `O=C(c1cnn[nH]1)N(CCCO)Cc1cccnc1`, the cytotoxicity at 10 µM is -2.48%.

Regarding `CC(C)c1cc(CN2CCN(c3cccnc3)CC2)n(C)n1`, the cytotoxicity at 10 µM is -0.0184%.

Turning to `Cc1nc[nH]c1CN1CCOC(CCNC(=O)c2ccsc2)C1` (configuration not stated), the cytotoxicity at 10 µM is -13.1%.

With `C1CCC(c2nnc3sc(C4CCOC4)nn23)C1` (configuration not stated), the cytotoxicity at 10 µM was -2.16%.

Consider `COc1ccc(CCN(C)C(C(=O)O)c2ccc(F)c(C)c2)cc1OC` (configuration not stated), for which the cytotoxicity at 10 µM stood at 2.93%.

With `Cc1[nH]c2c(C)ccc(C)c2c1CC(=O)NCc1csc(N(C)C)n1`, the cytotoxicity at 10 µM was -6.65%.

In the case of `Cc1cnc(N2CCCC(O)C2)nc1-c1ccnn1C` (configuration not stated), the cytotoxicity at 10 µM is -0.271%.

Take `Cc1cccc2cc(CN3CCC(O)(CN4CCCC4)CC3)c(=O)[nH]c12`: the cytotoxicity at 10 µM was -14.9%.

Take `Cc1ccc(CCNC(=O)CC2COCCN2S(=O)(=O)N(C)C)s1` (configuration not stated): the cytotoxicity at 10 µM was determined as 1.69%.

As for `Nc1nc2c(c(=O)[nH]1)CCN(C(=O)c1cccc3nccnc13)C2`, the cytotoxicity at 10 µM is -11.4%.

For `CC(C)CN1CCc2[nH]cnc2C12CCN(C(=O)c1cccnc1)CC2`, the cytotoxicity at 10 µM was found to be 23.4%.

As for `CC(C)c1noc(CN2CCN(C(=O)c3ccc(F)cc3)CC2)n1`, the cytotoxicity at 10 µM was -9.73%.

In the case of `c1ccc(-c2noc(CCCN3CCCC3Cn3cncn3)n2)cc1` (configuration not stated), the cytotoxicity at 10 µM is -2.06%.

As for `Cn1ccnc1CN1CCN(CC(=O)NCc2cccs2)CC1`, the cytotoxicity at 10 µM is -8.25%.

Consider `COc1c(CNCc2ccc(Cn3ccnc3)cc2)c(C)nn1C`, for which the cytotoxicity at 10 µM is -25.1%.

`CC(Cn1ccnc1)NC(=O)NCCc1cccnc1` (configuration not stated): the cytotoxicity at 10 µM is -12.1%.

As to `Cc1cccc(NC2CCN(C(=O)Nc3ccncc3)CC2)n1`, the cytotoxicity at 10 µM was -17.1%.

For the molecule `COc1ccc2cc(C(=O)N3CCCC3Cn3cc(C)cn3)[nH]c2c1` (configuration not stated), the cytotoxicity at 10 µM was -0.743%.

Consider `CN(Cc1cnn(C)c1)C(=O)C1CCCN1Cc1ccccn1` (configuration not stated), for which the cytotoxicity at 10 µM is -25.8%.

For `CC(C)c1nc2n(n1)CC(NCc1nc(C3CC3)no1)CC2` (configuration not stated), the cytotoxicity at 10 µM is -7.59%.

On to `COc1cccc(C(=O)N2CCCC(CNS(C)(=O)=O)C2)c1` (configuration not stated), for which the cytotoxicity at 10 µM was -17.9%.

`Cc1nnc2n1CCN(C(=O)c1cc(C)n(-c3ccccn3)c1C)C2`: the cytotoxicity at 10 µM came out at 0.765%.

As for `COc1cc(C(=O)N(Cc2cnn(C)c2)C(C)C)ccc1OCC(N)=O`, the cytotoxicity at 10 µM was -5.45%.

`O=C(CN1CCOC(Cn2cccn2)C1)NCCc1ccc(F)cc1` (configuration not stated): the cytotoxicity at 10 µM is -15.6%.

As to `O=C(C1CCS(=O)(=O)C1)N1CCN(c2cnccn2)CC1` (configuration not stated), the cytotoxicity at 10 µM is -6.66%.

As for `CCOC1CCN(C(=O)c2cnn(-c3ccccc3Cl)c2)CC1`, the cytotoxicity at 10 µM is -9.78%.

Consider `COc1cc(C)nc(N2CCN(C(=O)c3ccccc3C)CC2)n1`, for which the cytotoxicity at 10 µM was -2.18%.

`CCc1nc(C2CCCN2CCn2cncn2)no1` (configuration not stated): the cytotoxicity at 10 µM was -8.13%.

For the molecule `Cc1cc(C)nc(NCCC(=O)NCCn2ccnc2C)n1`, the cytotoxicity at 10 µM amounted to 2.77%.

In the case of `O=C(c1cccnc1)N1CCC2(CC1)CCN(c1ccsc1)C2=O`, the cytotoxicity at 10 µM stood at 6.84%.

As for `CC(C)CN1CCO[C@H]2CCN(c3cnccn3)CC[C@@H]21`, the cytotoxicity at 10 µM came out at 2.31%.

Take `COCC1CC2(CCN(c3ccc(C)nn3)CC2)CN1C(C)C` (configuration not stated): the cytotoxicity at 10 µM is -112%.

As to `CCCN1CCC(c2nc3ccc(-c4ccncc4)cn3n2)CC1`, the cytotoxicity at 10 µM was -117%.

In the case of `Cn1ccnc1CN1CCC2(CC1)CCN(c1ccccc1)C2=O`, the cytotoxicity at 10 µM was -9.06%.

Regarding `Cc1cccc(CO[C@@H]2CC[C@H]3[C@H]2OCCN3Cc2ccsc2)n1`, the cytotoxicity at 10 µM was -16.3%.

In the case of `O=c1cc(Cn2cncn2)nc2n1CCCN(CCN1CCCC1)C2`, the cytotoxicity at 10 µM amounted to 2.78%.

In the case of `NC1CCC(n2cc(C(=O)N[C@H]3CCCc4ccccc43)nn2)CC1` (some centres not stated), the cytotoxicity at 10 µM is -5.71%.
